The text below walks through data of ChEMBL document CHEMBL3779798, “Novel seleno- and thio-urea derivatives with potent in vitro activities against several cancer cell lines” (Eur J Med Chem, 2016).

The IC50 is the concentration that inhibits the measured activity by half.

Assay type in all cases: functional, cell-based
Assay [1] concerns A549. The assay can be described thus: Anticancer activity against human A549 cells assessed as inhibition of cell growth after 48 hrs by MTT assay. Conditions: A549, 48 h. A digest of the protocol: (§1)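 MTT assay at 3,000 cells/well. Cells treated with DMSO or seven concentrations from 0.5 to 50 µM for 24, 48 or 72 h. MTT added 3 h before the end point; formazan dissolved in DMSO and read at 570 and 630 nm. IC50 is the concentration giving 50% growth inhibition. Media: PANC-1, BxPC3 and 1205Lu in DMEM; DU145 and A549 in RPMI 1640; HT29, HCT116 and RKO in McCoy's 5A, all with 10% FBS and pen/strep, at 37 °C and 5% CO2.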

Assay [2] can be described thus: Anticancer activity against human BxPC3 cells assessed as inhibition of cell growth after 48 hrs by MTT assay. Conditions: BXPC-3, 48 h. An outline of the steps:
as §1

Assay [3] deals with A549. Kind of assay: Anticancer activity against human A549 cells assessed as inhibition of cell growth after 24 hrs by MTT assay. Conditions: A549, 24 h. An outline of the steps: as §1
In general terms: Tetrazolium assays rely on reduction of a dye to a coloured formazan, in cell work by metabolically active cells.

Assay [4] in a line: Anticancer activity against human PANC1 cells assessed as inhibition of cell growth after 72 hrs by MTT assay. The following applies: PANC-1, 72 h. An outline of the steps: as §1
The test system of assay [5] is HT-29. The assay can be described thus: Anticancer activity against human HT-29 cells assessed as inhibition of cell growth after 72 hrs by MTT assay. Conditions: HT-29, 72 h. An outline of the steps: as §1
Assay [6] in a line: Anticancer activity against human HCT116 cells assessed as inhibition of cell growth after 24 hrs by MTT assay. Conditions: HCT-116, 24 h. A digest of the protocol:
as §1

Assay [7] has as its system RKO. Kind of assay: Anticancer activity against human RKO cells assessed as inhibition of cell growth after 24 hrs by MTT assay. An outline of the steps: as §1
Assay [8] deals with A549. Kind of assay: Anticancer activity against human A549 cells assessed as inhibition of cell growth after 72 hrs by MTT assay. The following applies: A549, 72 h. An outline of the steps: as §1
A short description of assay [9]: Anticancer activity against human BxPC3 cells assessed as inhibition of cell growth after 24 hrs by MTT assay. The following applies: BXPC-3, 24 h. A digest of the protocol: as §1
A short description of assay [10]: Anticancer activity against human DU145 cells assessed as inhibition of cell growth after 48 hrs by MTT assay. The following applies: DU-145, 48 h. An outline of the steps:
as §1

The test system of assay [11] is RKO. The assay can be described thus: Anticancer activity against human RKO cells assessed as inhibition of cell growth after 72 hrs by MTT assay. A digest of the protocol:
as §1

The nature of assay [12]: Anticancer activity against human 1205 Lu cells assessed as inhibition of cell growth after 24 hrs by MTT assay. A digest of the protocol:
as §1

Assay [13] can be described thus: Anticancer activity against human HCT116 cells assessed as inhibition of cell growth after 48 hrs by MTT assay. Conditions: HCT-116, 48 h. A digest of the protocol: as §1
Assay [14] deals with HT-29. Kind of assay: Anticancer activity against human HT-29 cells assessed as inhibition of cell growth after 24 hrs by MTT assay. The following applies: HT-29, 24 h. An outline of the steps: as §1
The test system of assay [15] is RKO. Kind of assay: Anticancer activity against human RKO cells assessed as inhibition of cell growth after 48 hrs by MTT assay. A digest of the protocol:
as §1

The nature of assay [16]: Anticancer activity against human PANC1 cells assessed as inhibition of cell growth after 24 hrs by MTT assay. Conditions: PANC-1, 24 h. An outline of the steps:
as §1

Assay [17] is described as follows: Anticancer activity against human 1205 Lu cells assessed as inhibition of cell growth after 48 hrs by MTT assay. A digest of the protocol:
as §1

Assay [18] in a line: Anticancer activity against human HCT116 cells assessed as inhibition of cell growth after 72 hrs by MTT assay. The following applies: HCT-116, 72 h. An outline of the steps: as §1
The nature of assay [19]: Anticancer activity against human DU145 cells assessed as inhibition of cell growth after 24 hrs by MTT assay. Conditions: DU-145, 24 h. A digest of the protocol:
as §1

The subject of assay [20] is HT-29. Kind of assay: Anticancer activity against human HT-29 cells assessed as inhibition of cell growth after 48 hrs by MTT assay. The following applies: HT-29, 48 h. An outline of the steps: as §1
Assay [21] in a line: Anticancer activity against human PANC1 cells assessed as inhibition of cell growth after 48 hrs by MTT assay. Conditions: PANC-1, 48 h. An outline of the steps:
as §1

A short description of assay [22]: Anticancer activity against human 1205 Lu cells assessed as inhibition of cell growth after 72 hrs by MTT assay. A digest of the protocol: as §1
Assay [23] is described as follows: Anticancer activity against human DU145 cells assessed as inhibition of cell growth after 72 hrs by MTT assay. Conditions: DU-145, 72 h. A digest of the protocol: as §1
Assay [24] can be described thus: Anticancer activity against human BxPC3 cells assessed as inhibition of cell growth after 72 hrs by MTT assay. Conditions: BXPC-3, 72 h. A digest of the protocol: as §1

Turning to `N=C(N)SCc1ccc2c(c1)C(=O)c1ccccc1C2=O`, the IC50 turned out to be 8.7 µM in the assay on A549 [1]; 9 µM in assay [2]; 9.7 µM in the assay with A549 [3]; 6.8 µM in assay [4]; 7.4 µM in the assay with HT-29 [5]; 20.2 µM in assay [6]. The IC50 in the assay with RKO [7] was found to be 28.9 µM; in the assay with A549 [8], 7.6 µM; in [9] it was 4.1 µM; in assay [10], 22.9 µM; in the assay on RKO [11], 21 µM; in assay [12], 9.4 µM. Moreover, the IC50 in assay [13] came out at 10.7 µM; in the assay with HT-29 [14], 17 µM; in the assay with RKO [15], 20.4 µM; in [16], 7.6 µM; in assay [17], 8.5 µM; in assay [18], 10.3 µM. Further, the IC50 in assay [19] was found to be 29.8 µM; in the assay with HT-29 [20], 8.1 µM; in assay [21], 7.4 µM; in [22], 6.3 µM; in [23], 31.2 µM; in [24] it was 7.9 µM.

Turning to `N=C(N)SCc1c2ccccc2nc2ccccc12`, the IC50 (in the assay on A549 [1]; in assay [2]; in the assay on A549 [3]; in assay [4]; in [6]; in the assay on A549 [8]) was above 50 µM each time. The IC50 in assay [9], in assay [10], in assay [12], in assay [13], in assay [16] and in assay [17] was above 50 µM in each case. In addition, the IC50 in assay [18] was 45.1 µM; in [19] it was above 50 µM; in assay [21] it was above 50 µM; in assay [22], above 50 µM; in assay [23], above 50 µM; in [24], 46.3 µM.

Turning to `N=C(N)SCN1C(=O)c2ccccc2C1=O`, the IC50 (in the assay with A549 [1]; in [2]; in the assay with A549 [3]; in assay [4]; in assay [6]; with A549 [8]) was above 50 µM in each case. Moreover, the IC50 in assay [9], in [10], in [12], in assay [13], in assay [16] and in assay [17] was above 50 µM in each case. Besides, the IC50 in assay [18], in [19], in assay [21], in [22], in assay [23] and in assay [24] was above 50 µM in each case.

Take `N=C(N)[Se]Cc1ccc2c(c1)C(=O)c1ccccc1C2=O`: the half-maximal inhibitory concentration (IC50) is 2.2 µM in the assay with A549 [1]; above 50 µM in [2]; 8.9 µM with A549 [3]; 31.4 µM in [4]; above 50 µM in assay [6]; 1.9 µM in the assay on A549 [8]. Also, the IC50 in assay [9] was above 50 µM; in [10], 6.2 µM; in assay [12], 17.4 µM; in [13] it was 12.6 µM; in assay [16], above 50 µM; in [17], 14.5 µM. The half-inhibitory concentration (IC50) is 5.9 µM in assay [18]; 21.4 µM in assay [19]; above 50 µM in assay [21]; 11.3 µM in assay [22]; 8.2 µM in assay [23]; above 50 µM in [24].

Consider `Cc1noc(C)c1C[Se]C(=N)N`, for which the IC50 in the assay on A549 [1] is 2.8 µM; in [2], 6.8 µM; in the assay on A549 [3], above 50 µM; in [4], 13.6 µM; in [6] it was above 50 µM; with A549 [8] it was 1.2 µM. Moreover, the half-maximal inhibitory concentration (IC50) in assay [9] was above 50 µM; in assay [10], 22 µM; in assay [12] it was above 50 µM; in [13], 45 µM; in assay [16], above 50 µM; in [17], above 50 µM. For the same compound, the IC50 in assay [18] is 4.6 µM; in [19] it was above 50 µM; in [21] it was 37.4 µM; in [22], 3.4 µM; in assay [23], 7.4 µM; in [24], 2.4 µM.

As to `N=C(N)SCc1ccc([N+](=O)[O-])o1`, the half-inhibitory concentration (IC50) (in the assay with A549 [1]; in [2]; in the assay with A549 [3]; in assay [4]; in assay [6]; in the assay with A549 [8]) was above 50 µM in each case. Moreover, the half-inhibitory concentration (IC50) in assay [9] is above 50 µM; in assay [10] it was above 50 µM; in [12] it was above 50 µM; in assay [13] it was 30.8 µM; in [16] it was above 50 µM; in assay [17], above 50 µM. The concentration for half-maximal inhibition (IC50) in assay [18] was 7 µM; in [19] it was above 50 µM; in [21], above 50 µM; in [22], above 50 µM; in assay [23], above 50 µM; in assay [24] it was above 50 µM.

On to `N=C(N)[Se]Cc1ccc([N+](=O)[O-])o1`, for which the IC50 in the assay on A549 [1] was 10.2 µM; in assay [2] it was 39.4 µM; with A549 [3], 22.9 µM; in assay [4], 13.6 µM; in assay [6], 14.6 µM; in the assay with A549 [8] it was 9 µM. Besides, the IC50 in [9] is 42.9 µM; in [10] it was above 50 µM; in assay [12], 19.1 µM; in assay [13], 3.7 µM; in assay [16] it was above 50 µM; in assay [17], 15.7 µM. Besides, the IC50 is 3.8 µM in assay [18]; above 50 µM in assay [19]; 15.6 µM in [21]; 13 µM in [22]; 15.6 µM in assay [23]; 15.6 µM in assay [24].

Regarding `N=C(N)[Se]Cc1ccc2ccccc2n1`, the IC50 in the assay on A549 [1] came to 15.1 µM; in assay [2], 17 µM; in the assay on A549 [3] it was 39.6 µM; in [4], 9.6 µM; in assay [6], 29.7 µM; with A549 [8] it was 8.1 µM. The IC50 in assay [9] amounted to 36.6 µM; in assay [10], 11.6 µM; in assay [12], 14.4 µM; in assay [13] it was 19.6 µM; in [16] it was 18 µM; in assay [17] it was 9.9 µM. Also, the IC50 stood at 10.6 µM in assay [18]; 19.6 µM in assay [19]; 15.9 µM in assay [21]; 7.1 µM in [22]; 7.3 µM in assay [23]; 7.8 µM in assay [24].

Regarding `O=c1[nH]cc(F)c(=O)[nH]1` [FLUOROURACIL], the IC50 with HT-29 [5] was 6.3 µM; in assay [6], above 50 µM; in the assay on RKO [7] it was above 50 µM; with RKO [11], 6.8 µM; in assay [13], above 50 µM; in the assay on HT-29 [14], above 50 µM. For the same compound, the results for the IC50 (with RKO [15]; in [18]; in the assay with HT-29 [20]) were 41.1 µM, 27.8 µM and 25 µM, respectively.
